One molecule from ChEMBL document CHEMBL1156477, “Small-molecule-mediated rescue of protein function by an inducible proteolytic shunt” (Proc Natl Acad Sci U S A, 2007) can be followed below.

Active and inactive are the calls of the source. No cut-off for these calls is given here.

The test deals with SYF. As to the kind of experiment: Effect on proliferation of mouse SYF cells expressing FRB3-ubiquitin-C-v-src construct at 100 nM after 24 hsr by MTT assay. The format is functional, cell-based. In short, it runs like this: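 SYF cells (DMEM/10% FBS, 37°C, 5% CO2) transfected via FuGENE-6 with construct 1 plus v-Src cleavage construct; after 24 h expression, trypsinized, ~1 × 10^4 cells replated with rapamycin (100 nM) or DMSO; MTT proliferation assay performed after a further 24 h.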

For `CO[C@H]1C[C@@H]2CC[C@@H](C)[C@@](O)(O2)C(=O)C(=O)N2CCCC[C@H]2C(=O)O[C@H]([C@H](C)C[C@@H]2CC[C@@H](O)[C@H](OC)C2)CC(=O)[C@H](C)/C=C(\C)[C@@H](O)[C@@H](OC)C(=O)[C@H](C)C[C@H](C)/C=C/C=C/C=C/1C`, the result was Active.
